Arr AP2 block: inhibitors of beta-arrestin/AP2 binding, primary screen, biochemical, GPCR trafficking, flow cytometry; inhibition, % at 10 µM; beta-arrestin 1 C-terminal peptide binding to AP2 beta2-adaptin appendage (human); FITC-arrestin peptide / GST-AP2 beads; AP2 beta2 appendage carries R879A mutation; 340,000 compounds, 0.31% hits;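 active = inhibition above a set limit, near 3 SD of compounds lacking own fluorescence, cut at about 54% in these data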;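 also: plate controls were DMSO wells for no effect and 5 µM unlabelled arrestin peptide for full effect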
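System: GST-AP2 R879A glutathione beads; medium: PBS, Tween 20 0.05%, BSA 0.1%; reagent: fluorescein-tagged arrestin peptide at 50 nM final; schedule: pre-incubation 12 min, peptide binding 1 h, room temperature; detection: flow cytometry, FL1 (488/535 nm); read-out: inhibition as reduced fluorescein signal on beads, percent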
A3A deaminase: APOBEC3A ssDNA deaminase inhibitors, primary screen, selectivity assay for APOBEC3G inhibitor project, biochemical, FAM/TAMRA oligo cleavage fluorescence. 330,000 compounds, 0.41% hits. DNA dC->dU-editing enzyme APOBEC-3A (Homo sapiens), P31941. inhibition, % at 20 µM. recombinant A3A, FAM/TAMRA ssDNA deamination fluorescence;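 active = at least 40% inhibition at 20 µM here, with at most 30% in a related deaminase screen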;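 also: plate controls were A3A with DMSO for no effect and wells lacking A3A enzyme for full effect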
Target sequence (P31941 whole entry, looked up): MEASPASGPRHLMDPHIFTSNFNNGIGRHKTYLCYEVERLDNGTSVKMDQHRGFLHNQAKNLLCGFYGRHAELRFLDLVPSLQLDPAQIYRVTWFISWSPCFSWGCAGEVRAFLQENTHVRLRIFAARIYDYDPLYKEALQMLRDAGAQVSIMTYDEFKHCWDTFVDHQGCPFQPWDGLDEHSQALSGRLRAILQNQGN
A3G deaminase: APOBEC3G DNA deaminase inhibitors, primary screen, biochemical, fluorescence, single-stranded DNA substrate, uHTS; DNA dC->dU-editing enzyme APOBEC-3G (Homo sapiens), Q9HC16; AID 493012, 2011; 330,000 compounds, 0.28% hits; inhibition, % at 20 µM; recombinant A3G, ssDNA deamination FAM/TAMRA fluorescence;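 active = inhibition of at least 40% at 20 µM, with no more than 30% in the related APOBEC3A deaminase screen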;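 also: plate controls were DMSO wells with A3G for no effect and wells lacking A3G enzyme for full effect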
AHR activator: AHR activators, primary screen, cell-based, luminescence, luciferase reporter, human; AHR-responsive luciferase reporter cells; activation, % at 5 µM; 320,000 compounds, 2.5% hits; AID 2796, 2010; in the data active = activation above about 47%;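 also: 0% = vehicle wells and 100% = reference agonist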
PolyA inhibitor: polyadenylation inhibitors in yeast reporter cells, primary screen, luminescence, S. cerevisiae | S. cerevisiae SKY197-pL101 polyadenylation reporter, beta-gal luminescence; efflux-impaired pdr1/pdr3 knockout yeast; score 100 = 6 SD above DMSO | activity score, % at 12 µM | 300,000 compounds, 0.02% hits | AID 1875, 2009;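 active = lowest replicate activity score at least 50, where 100 means six control SD above control mean; inconclusive = lowest score under 50 but half or more replicates reach 50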;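 also: yeast exposed to compound for 9 h at 30 °C; higher score means more reporter readthrough which indicates perturbed polyadenylation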
UCH37 inh: inhibitors of human UCH37 deubiquitinase, primary screen, biochemical, Ub-AMC cleavage, fluorescence. Ubiquitin carboxyl-terminal hydrolase isozyme L5 (Homo sapiens), Q9Y5K5. purified proteasome/UCH37. inhibition, % (concentration not given with the values). 330,000 compounds, 0.33% hits;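 active = mean inhibition over replicate wells above about 20%, limit read from the data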;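 also: 0% = compound-free wells with enzyme and 100% = wells lacking proteasome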
Target sequence (Q9Y5K5 whole entry, looked up): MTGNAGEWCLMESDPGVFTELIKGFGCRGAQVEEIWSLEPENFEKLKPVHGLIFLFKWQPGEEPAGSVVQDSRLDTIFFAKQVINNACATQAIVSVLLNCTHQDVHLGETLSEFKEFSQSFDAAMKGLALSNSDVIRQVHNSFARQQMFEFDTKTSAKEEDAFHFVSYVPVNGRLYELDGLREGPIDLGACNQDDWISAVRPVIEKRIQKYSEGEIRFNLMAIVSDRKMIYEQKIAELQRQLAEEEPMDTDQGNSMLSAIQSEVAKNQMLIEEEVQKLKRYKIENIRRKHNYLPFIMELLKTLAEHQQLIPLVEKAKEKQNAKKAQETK
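Reagent: Ub-AMC substrate; assay system: Proteasome-associated human UCH37 deubiquitinase; controls: no-proteasome and no-compound wells; read-out: % inhibition of Ub-AMC cleavage fluorescence; timing: 30 min preincubation with enzyme, 25 min cleavage at room temperature; signal: AMC fluorescence from Ub-AMC cleavage, excitation 355 nm, emission 460 nm; buffer or medium: Tris-HCl pH 7.4 plus ovalbumin, ATP-MgCl2, DTT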
* marks the source's active call; other numbers are inactive results; i = inactive; u = inconclusive; x = no result given. The list is not random: actives were taken first. Their share in the collection is about 3.4%.

SMILES	Arr AP2 block	A3A deaminase	A3G deaminase	AHR activator	PolyA inhibitor	UCH37 inh
CCCCN1C(=O)/C(=C/C=C2\SCCN2C)SC1=S	16.1	-1.4	-8.4	x	-16.1	8.5
CC(=O)NN=Cc1cc([N+](=O)[O-])ccc1OCCOc1ccccc1	x	x	x	x	x	2.6
N#CC(=NO)c1nc2ccccc2s1	x	x	x	x	x	14.3
COc1ccc(OC)c(NC(=O)/C=C/c2ccccc2[N+](=O)[O-])c1	-10.4	0.8	-6.7	70.9*	-12.4	4.1
CON=C(CNC(=O)c1ccc(F)cc1)c1ccc(Cl)cc1	x	x	x	x	x	-1.2
O=C(c1ccc(CS(=O)(=O)c2c(Cl)cccc2Cl)o1)N1CCN(c2ccccn2)CC1	1.3	0.9	-3.0	93.8*	-5.6	4.7
Cc1ccc(Sc2ccc(NC(=O)c3ccc(S(C)(=O)=O)cc3Cl)cc2)cc1	2.2	-2.2	-5.8	47.8*	-2.8	-1.2
Cc1cccc(NCc2nc3ccccc3n2C)c1	-7.2	-2.6	-7.3	47.2*	-17.2	5.4
COc1ccc(/C=C/c2ccc3cccc(O)c3n2)cc1Br	0.5	-0.5	-4.7	-0.2	-2.2	-1.3
Cc1ccc(NC(=O)Cc2nc(CSc3nnc(-c4ccc5c(c4)OCO5)o3)cs2)cc1	20.5	31.4	-2.7	50.3*	-13.9	0.6
COc1ccc2[nH]c3c(N4CCc5ccccc5C4)ncnc3c2c1	11.2	1.2	-2.5	58.4*	-2.3	-40.3
Cc1ccc(S(=O)(=O)N(Cc2ccccc2)Cc2ccco2)cc1	1.5	-2.2	-5.1	3.3	20.4	1.2
COc1ccc(Nc2nc(N)nc(SCc3nnc(C)s3)n2)cc1	4.4	7.4	3.5	56.3*	1.5	1.3
CCOc1ccc(-n2c(C)cc(C=NNc3nc(C)cc(=O)[nH]3)c2C)cc1	x	x	x	x	x	-6.3
O=C(NNC(=S)NC1CC2C=CC1C2)c1cccnc1 (stereo not drawn)	11.0	-5.2	-4.6	4.0	66.0*	1.9
COc1ccc(-c2csc(-c3cc4ccccc4oc3=N)n2)cc1	-5.1	0.8	-3.4	49.9*	1.2	-45.3
Cc1ccc(/C=C(\C#N)C(=O)NCC2CCCO2)o1 (stereo not drawn)	23.8	-3.4	-7.5	0.8	25.7	13.2
Cn1cncc1C#Cc1ccc2cc(CCCO)oc(=O)c2c1	-9.7	-0.8	-4.1	18.4	x	-11.8
Brc1ccc(C=NN2CCN(C3c4ccccc4-c4ccccc43)CC2)s1	x	x	x	x	x	4.5
O=c1c2[nH]c3ccc(F)cc3c2nc2n1CCCS2	16.3	0.2	-0.6	71.5*	-11.5	-6.0
O=C(NN=Cc1cccs1)c1ccc2ccccc2c1	x	x	x	x	x	1.4
O=C(CN1CCN(Cc2ccccc2)CC1)NN=Cc1cccs1	x	x	x	x	x	2.3
O=C(Nc1ccccc1Cl)c1c(F)c(F)c(F)c(F)c1F	8.4	-3.0	-9.9	18.6	32.2	5.3
Cn1cccc1C1C=C(c2ccc(C(C)(C)C)cc2)Nc2ncnn21 (stereo not drawn)	0.5	-6.0	-9.4	66.5*	7.8	-7.2
Cc1[nH]c2ccccc2c1/C=N/Nc1nc(Nc2ccccc2)nc(N2CCOCC2)n1	2.9	-3.0	-7.4	0.5	10.4	x
SMILES	Arr AP2 block	A3A deaminase	A3G deaminase	AHR activator	PolyA inhibitor	UCH37 inh
Cc1cc(C)cc(NC(=S)Nc2cccc3ccccc23)c1	-1.9	-0.8	2.9	68.8*	-6.5	1.0
O=C(N/N=C\c1ccc(Sc2ccccn2)o1)c1cccc(Br)c1	-2.8	1.1	1.6	60.6*	-10.4	x
COCCCn1[nH]c2c3c(ccc2c1=O)C(=O)c1ccccc1C3=O	5.5	-1.8	-1.5	52.3*	-2.1	3.9
Cc1[nH][nH]c(=O)c1C(c1ccc(Br)cc1)c1c(C)[nH][nH]c1=O	7.6	-4.6	-2.2	0.1	-8.5	8.7
COc1ccccc1NCC(=O)NN=C1CCS(=O)(=O)c2ccc(F)cc21	10.5	-3.2	-0.6	49.2*	x	1.4
Cc1cccc(OCC(=O)Nc2cccc(C(=O)NCC(C)C)c2)c1	-7.0	-0.8	-2.6	1.2	11.6	-15.4
Cc1ccc(C=NNC(=O)CNC(=O)COc2ccc(Cl)cc2)o1	x	x	x	x	x	0.7
Nc1nc2ccccc2n1C(=O)c1cccs1	-5.3	0.4	-1.4	51.9*	-0.6	x
CCOC(=O)c1c(NC(=O)C(=O)NN=Cc2ccc(OCC)cc2)sc2c1CCCCC2	x	x	x	x	x	-160.7
O=C(N/N=C/c1c(F)cccc1Cl)c1ccc(Cn2cc(Br)cn2)o1	-5.3	-4.5	-4.3	48.6*	12.9	x
COc1ccc(C)cc1Nc1n[n+](-c2ccccc2)c(-c2ccc(NC(C)=O)cc2)s1	-1.6	-3.5	-8.2	65.3*	6.3	2.9
O=C1CCc2cc(S(=O)(=O)Nc3ccccc3Cl)ccc2N1	-1.9	-2.6	-9.4	0.6	x	3.3
Nc1nc(N)nc(-c2ccccc2O)n1	18.1	-0.5	22.4	17.6	-6.8	1.3
C=CCN1C(=O)C(C)SC1=NS(=O)(=O)c1ccc(Cl)cc1 (stereo not drawn)	x	x	x	x	x	2.6
O=[N+]([O-])c1ccc2nc(SCc3cn4ccccc4n3)[nH]c2c1	-4.8	-2.9	-6.2	31.2	24.9	1.9
Nn1c(COc2cccc(Cl)c2)nc2ccccc2c1=O	-10.0	2.2	1.4	57.9*	7.7	-1.7
CCC1=NN(C(=O)C(=O)Nc2ccc(OC)cc2)C(O)(C(F)(F)F)C1 (stereo not drawn)	-2.5	8.5	1.3	-1.9	4.2	1.0
Cc1cc(C)n(Cc2ccc(C(=O)Nc3cccc(Br)c3)o2)n1	35.4	1.4	4.0	73.8*	0.5	1.4
Clc1ccc(Cl)c2sc(N3CCCC3)nc12	2.6	-3.7	-5.8	26.4	-17.7	5.7
COc1ccc(C=NOCC(=O)NC(c2ccccc2)c2ccccc2)cc1OC	x	x	x	x	x	1.9
N/C(=N\OC(=O)c1ccc(Br)o1)c1cccnc1	35.5	-11.0	-3.0	52.7*	8.6	0.1
Cc1nn(-c2ccc(Cl)cc2)c2sc(C(=O)c3c(N)n(C)c(=O)n(C)c3=O)cc12	6.2	-0.6	-3.6	47.1*	-14.1	-32.4
CCOc1ccc(NC(=S)Nc2cc(C)[nH]n2)cc1	-9.7	0.8	36.6	13.2	-0.4	1.5
Nc1nn(-c2ccccc2)c(N)c1N=Nc1ccccc1	7.1	-3.5	-7.0	21.1	-2.6	12.0
O=C(Nc1ccccc1C(=O)NCCc1ccccc1)c1cnccn1	0.0	-2.1	-8.2	60.7*	-3.7	0.6
Cc1ccc(NS(=O)(=O)c2cc(NC(=O)c3ccc4c(c3)NC(=O)CS4)ccc2Cl)c(C)c1	4.5	-2.2	32.1	53.9*	u	0.6
COc1ccc(NC(=O)c2ccc3c(c2)NC(=O)CS3)cc1	23.4	39.0	3.3	0.5	x	-1.4
CCOc1ccc2ccccc2c1C=NNC(=O)c1ccc([N+](=O)[O-])cc1	x	x	x	x	x	1.9

Bioassay records (PubChem BioAssay)
